The values below come from ChEMBL document CHEMBL1150058, “Gigantetronenin and gigantrionenin: novel cytotoxic acetogenins from Goniothalamus giganteus” (J Nat Prod, 1992).

Data set [1] in a line: Toxicity in brine shrimp. Type of data set: organism-based. The note with it: artemia, in vivo.
In data set [2] the test system is MCF7. As to the kind of experiment: Cytotoxicity against human MCF7 cells. The data set is classed as functional. The note with it: read-out: ED50 (the source's name). In a few lines:
(§1)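 Cultured human tumour lines (A-549 lung carcinoma, MCF-7 breast carcinoma, HT-29 colon adenocarcinoma) were tested at the Purdue Cell Culture Laboratory by standard protocols, with adriamycin as positive control.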

Data set [3] has as its system HT-29. As to the kind of experiment: Cytotoxicity against human HT-29 cells. The note with it: read-out: ED50 (the source's name). The data set is classed as functional. In a few lines:
as §1

For data set [4], the system named is A549. Description: Cytotoxicity against human A549 cells. Type of data set: functional. To be noted: for EC50: Homo sapiens, A549, read-out: ED50 (the source's name). Put shortly: as §1

≈ marks a conversion by molar mass, not a printed value.

In data set [1], `CCCCCCCCCCCC[C@H](O)[C@@H]1CC[C@@H]([C@@H](O)CCCCCCC(O)CCCCC[C@@H](O)CC2=C[C@H](C)OC2=O)O1` (stereo not given in full) [ANNOMONTACIN] showed an LC50 of 12.5 µg/mL (≈ 20 µM).
Consider `COc1cccc2c1C(=O)c1c(O)c3c(c(O)c1C2=O)C[C@@](O)(C(=O)CO)C[C@@H]3O[C@H]1C[C@H](N)[C@H](O)[C@H](C)O1` [DOXORUBICIN], for which the EC50 was 0.0108 µg/mL (≈ 0.0199 µM) in data set [2] and 0.00483 µg/mL (≈ 0.00889 µM) in data set [3]. Also, in data set [1], the median lethal concentration (LC50) was determined as 8 µg/mL (≈ 14.7 µM). This molecule registered an ED50 in data set [4] of 2.37 ×10⁻⁴ ug/ml.
Turning to `CCCCCCCCCCCC/C=C\CC[C@@H](O)[C@H](O)CC[C@H](O)[C@@H]1CC[C@@H](CCCCCCCC2=C[C@H](C)OC2=O)O1` [GIGANTRIONENIN], the results for the EC50 in data set [2], in data set [3] and in data set [4] were 8.06 µg/mL (≈ 13.3 µM), 0.00292 µg/mL (≈ 0.00481 µM) and 0.00394 µg/mL (≈ 0.00649 µM), respectively. In data set [1], this molecule showed an LC50 of 13.9 µg/mL (≈ 22.9 µM).
Take `CCCCCCCCCCCC/C=C\CC[C@@H](OC(C)=O)[C@@H](CC[C@H](OC(C)=O)[C@@H]1CC[C@@H](CCCCCCCC2=CC(C)OC2=O)O1)OC(C)=O` (stereo not given in full): the results for the EC50 in data set [2], in data set [3] and in data set [4] were 24.9 µg/mL (≈ 33.9 µM), 0.0667 µg/mL (≈ 0.091 µM) and 0.359 µg/mL (≈ 0.49 µM), respectively.
As for `CCCCCCCCCCCCCCC(O)C(O)CC[C@H](O)[C@H]1CC[C@H](CCCCC[C@@H](O)CC2=C[C@H](C)OC2=O)O1` (stereo not given in full) [GIGANTETRONENIN], the LC50 in data set [1] came to 9.4 µg/mL (≈ 15.7 µM). Further, in data set [4], the EC50 was 0.00471 µg/mL (≈ 0.00789 µM).
With `CCCCCCCCCCCC[C@@H](OC(C)=O)[C@H]1CC[C@H]([C@@H](CCCCCC[C@H](CCCCC[C@H](CC2=C[C@H](C)OC2=O)OC(C)=O)OC(C)=O)OC(C)=O)O1`, the values for the EC50 in data set [2], in data set [3] and in data set [4] were 90.4 µg/mL (≈ 114 µM), 14.9 µg/mL (≈ 18.7 µM) and 0.17 µg/mL (≈ 0.214 µM), respectively.
For `CCCCCCCCCCCC/C=C\CC[C@@H](OC(C)=O)[C@@H](CC[C@H](OC(C)=O)[C@@H]1CC[C@@H](CCCCCC(CC2=CC(C)OC2=O)OC(C)=O)O1)OC(C)=O` (stereo not given in full), in that order: 5.97 µg/mL (≈ 7.55 µM), 1.6 µg/mL (≈ 2.02 µM) and 0.96 µg/mL (≈ 1.21 µM).

As a reminder, the LC50 is the concentration lethal to half of the exposed cells or organisms. A low value points to a more lethal substance.
